Most compounds without a hit are left out; they make up all but 2.7% or so of the library.
Mdm2 ligase inh: blocks human Mdm2 ubiquitin ligase activity | Q00987 | signal enhancement, % at 5 µM | AID 1230 | cell-based MDM2 ubiquitination luciferase reporter, 2 h; 0 = plate control, 100 = twice control, blank-subtracted | 210,000 compounds, 0.11% hits;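 active = signal enhancement of 30% or more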;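 note: luminescence tracks abundance of the self-degrading MDM2-luciferase fusion protein; higher signal means inhibition of MDM2 E3 ligase activity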
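Buffer or medium: Cells held in DMEM | Assay system: Stable mammalian line carrying autodegrading MDM2–luciferase fusion reporter | Quantity: 2000 cells/well | Times: 4 h settle plus 2 h compound, 37 °C | Doses: One concentration, 5 µM, with 0.2% DMSO | Technique: Luminescence with SteadyLite reagent, 15 min at room temperature | Benchmarks: Plate controls and plate blanks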
Hck-Nef inh: inhibitors of human Hck kinase activated by Nef; Recombinant Hck-YEEI plus Nef, Z-Lyte FRET kinase assay; AID 463187; inhibition, % at 20 µM; 220,000 compounds, 0.68% hits; P08631;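 active = Hck-Nef kinase inhibition above about 50%, limit read from the data; inactive = inhibition below that limit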
Target sequence (P08631 whole entry, looked up): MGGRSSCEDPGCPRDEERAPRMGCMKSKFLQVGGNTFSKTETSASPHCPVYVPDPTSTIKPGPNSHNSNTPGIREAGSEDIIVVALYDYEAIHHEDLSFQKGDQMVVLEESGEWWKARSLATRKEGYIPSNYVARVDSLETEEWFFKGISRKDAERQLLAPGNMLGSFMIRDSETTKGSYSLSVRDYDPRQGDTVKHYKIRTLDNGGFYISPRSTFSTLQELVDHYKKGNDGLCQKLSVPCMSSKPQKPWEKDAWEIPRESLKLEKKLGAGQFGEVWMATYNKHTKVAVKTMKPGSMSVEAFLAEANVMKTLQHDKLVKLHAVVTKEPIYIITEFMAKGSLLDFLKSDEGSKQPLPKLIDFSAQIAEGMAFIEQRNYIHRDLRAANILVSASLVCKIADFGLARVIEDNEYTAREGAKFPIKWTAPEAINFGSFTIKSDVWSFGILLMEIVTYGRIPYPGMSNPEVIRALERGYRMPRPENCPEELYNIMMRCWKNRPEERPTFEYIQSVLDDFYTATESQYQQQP
TbHK1 inh: blocks Trypanosoma brucei hexokinase 1 activity. recombinant TbHK1, G6PDH-coupled NADH A340. inhibition, % at 10 µM. 220,000 compounds, 0.11% hits. AID 1430;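 active = inhibition of 50% or more in the single-dose primary screen; inactive = inhibition below 50%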
14-3-3 Bad PPI: disrupts binding of bovine 14-3-3 zeta to phospho-Bad peptide; TR-FRET 14-3-3zeta/Dy647-pBad peptide displacement, 1 h; inhibition, % at 21.7 µM; 220,000 compounds, 0.71% hits; AID 781;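 active = inhibition above about 70%, limit read from the data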
Wee1 degr inh: human Wee1 degradation inhibition, primary screen | HeLa Luc-Wee1K328M stability, luciferase luminescence; 100% = proteasome inhibitor MG132 effect | reporter increase, % at 5 µM | 220,000 compounds, 1.2% hits;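 active = activation above the mean of all tested compounds plus 3 SD, set per screening run, cut at about 8.8% in these data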;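 note: cells exposed to compound for 20 h before luminescence read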
Numbers stand for hits; 0 = inactive; - = not tested or not shown; [ ] = another dose, or the depositor's remark.

SMILES	Mdm2 ligase inh	Hck-Nef inh	TbHK1 inh	14-3-3 Bad PPI	Wee1 degr inh
CC(C)C(=O)NC(=S)Nc1ccccc1N1CCN(C(=O)c2ccccc2)CC1	0	0	0	0	10
COCCNC(=O)Cn1cnc([N+](=O)[O-])n1	0	0	0	0	9.6
CC1=NOC(=O)/C1=C\c1ccc2c(c1)OCO2	0	0	0	0	0
Cc1cccc2nc(CSc3ccccc3N)cn12	-	0	0	0	0
Cn1c(Oc2ccccc2)c(C=O)c2ccccc21	0	0	0	0	0
Cc1ccccc1OCC(=O)OCC(=O)NCc1cccs1	0	0	0	0	0
Cc1cccc(N/C(N)=N/c2nc(CSc3ccc(Cl)cc3)cc(=O)[nH]2)c1	0	0	0	0	11
CCN(CC)c1ccc2cc(C(N)=O)c(=O)oc2c1	0	123	0	0	0
Clc1ccc(/C=N/c2c(-c3ccco3)nc3ccccn23)cc1	-	0	0	0	0
COCCN(C(=O)C(C)C)c1nnc(-c2ccc(C)cc2)s1	0	0	0	0	0
NC(=O)c1ccccc1NC(=O)NC1CCCCC1	-	0	0	0	10.5
O=C(CSc1nccc(=O)[nH]1)NCc1ccc(Cl)cc1	-	0	0	0	9.3
COc1ccc(CNC(=O)CSc2nc3cccnc3s2)cc1	0	0	0	0	0
O=C(N/N=C/c1ccc(Cl)cc1Cl)c1cccc(F)c1	0	0	0	0	0
Fc1cccc(NCc2ccoc2)c1	0	0	0	83	0
O=C1CCCN1CCCNCC(=O)N1c2ccccc2Sc2ccccc21	-	0	0	79	0
O=C(O)c1cc([N+](=O)[O-])ccc1Nc1ccccc1	0	0	0	0	0
Cc1cccc2cc(C(c3nnnn3C(C)(C)C)N3CCN(C(=O)c4ccco4)CC3)c(=O)[nH]c12 (stereo not given)	0	0	0	79	0
Clc1ccc(Cn2ncc3c(N4CCCCC4)ncnc32)cc1	0	0	0	0	0
CC(C)(C)/C(O)=C/c1nc2ccccc2[nH]c1=O	0	0	0	0	0
CC(=O)Nc1ccc(C(=O)Nc2cccc(-c3cnc4ccccc4n3)c2)cc1	0	0	0	81	0
Cn1c(SCC(=O)NCC2CCCO2)nnc1-c1ccc(S(=O)(=O)N2CCCC2)cc1 (stereo not given)	0	0	0	0	0
COc1cc(/C=C2/SC(=O)NC2=O)ccc1Oc1ccc([N+](=O)[O-])cc1[N+](=O)[O-]	-	52	0	0	0
COc1cc2cc(CN(CCCN3CCOCC3)C(=O)Nc3ccccc3F)c(=O)[nH]c2cc1OC	0	0	0	0	9.2
O=C(Oc1ccc2c(-c3ccccc3)cc(=O)oc2c1)c1cccs1	0	0	0	0	0
SMILES	Mdm2 ligase inh	Hck-Nef inh	TbHK1 inh	14-3-3 Bad PPI	Wee1 degr inh
Cc1ccc(C(=O)/C=C/Nc2cccc([N+](=O)[O-])c2)o1	0	0	0	0	0
CCn1c(SCC(=O)Nc2cc(C)on2)nc2sc3c(c2c1=O)CCCC3	-	53	0	0	0
Oc1oc(-c2ccccc2Br)nc1C=Nc1ccc(Br)cn1	0	0	0	76	0
Cn1cc(CN2CCCC(CO)(Cc3cccc(Cl)c3)C2)cn1 (stereo not given)	0	0	0	0	0
Cc1ccc(-c2nc3cc(NC(=O)C(C)C)ccc3o2)cc1	0	0	0	0	25
O=c1c2sc(-c3ccccc3)cc2nc2n1CCC2	0	0	0	0	0
O=C(NCCOc1ccccc1)c1ccccc1NC(=O)C1CCCO1 (stereo not given)	0	0	0	0	9.9
CC(=O)Nc1ccc(/C=C2/Sc3ccccc3C2=O)cc1	0	0	0	0	0
CS(=O)(=O)N1N=C(c2ccccc2)CC1c1ccc2c(c1)OCO2 (stereo not given)	0	0	0	0	0
COc1ccc(-c2nnc(SCC(=O)c3ccc(C)o3)o2)cc1	-	0	0	0	0
COc1ccccc1-c1cc(C(=O)N/N=C/c2cccs2)c2ccccc2n1	0	0	0	0	10.2
Cc1cc(Cl)ccc1OCC(=O)n1cc(C(=O)c2cc(Cl)ccc2O)cn1	0	0	0	0	0
CCOC(=O)/C(N=Nc1c(C)n(C)n(-c2ccccc2)c1=O)=C(\C)O	0	0	0	0	8.9
CCCN(Cc1ccccc1)C(=S)NC(=O)c1ccccc1[N+](=O)[O-]	0	0	0	0	0
